Reference: ChEMBL document CHEMBL1145983, “Novel indolyl aryl sulfones active against HIV-1 carrying NNRTI resistance mutations: synthesis and SAR studies” (J Med Chem, 2003)

Experiments:
MT4 = assay: Cytotoxicity, reducing the vaiability of mock-infected cells; format: functional; settings: Homo sapiens
[1] = tested on: Human immunodeficiency virus 1; assay: Anti-HIV activity protecting MT-4 cells from HIV-1 induced cytopathogenicity; format: functional, organism-based; settings: Human immunodeficiency virus 1, MT4
[2] = tested on: Human immunodeficiency virus 1; assay: Selectivity ratio of CC50/EC50; format: functional
How it was run: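 Ratio of CC50 (MTT viability of mock-infected MT-4 cells) to EC50 (MTT-based 50% protection of HIV-1-infected MT-4 cells from cytopathicity), both determined in parallel.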

SMILES	CC50 (MT4) [µM]	EC50 [1] [µM]	Selectivity index [2]
CCOC(=O)c1cn(S(=O)(=O)c2ccccc2)c2ccc(Cl)cc12	42	> 42	–
NNC(=O)c1[nH]c2ccccc2c1S(=O)(=O)c1ccccc1	133	0.5	266
NC(=O)c1[nH]c2ccc(Cl)cc2c1Sc1c(Cl)cccc1Cl	61	1.2	51
NC(=O)c1[nH]c2ccccc2c1Sc1ccccc1	14	1.4	10
NNC(=O)c1[nH]c2ccc(Cl)cc2c1Sc1ccccc1	44	0.5	88
CCOC(=O)c1[nH]c2ccccc2c1S(=O)(=O)c1cc(Cl)ccc1N	> 200	2.5	>91
CCOC(=O)c1[nH]c2ccc(Cl)cc2c1S(=O)(=O)c1cc(Cl)ccc1N	> 200	1.9	105
NC(=O)c1cc2ccccc2n1S(=O)(=O)c1ccccc1	> 200	15	–
CCOC(=O)c1[nH]c2ccc(Cl)cc2c1S(=O)(=O)c1ccccc1N	> 200	> 200	–
CCOC(=O)c1[nH]c2ccc(Cl)cc2c1Sc1ccccc1N	> 200	2.3	>87
NC(=O)c1[nH]c2ccc(Cl)cc2c1Sc1ccc(Cl)cc1	13	3.1	4
CCOC(=O)c1cc2ccccc2n1S(=O)(=O)c1ccccc1	> 200	> 200	–
NNC(=O)c1[nH]c2ccc(Cl)cc2c1Sc1ccc(Cl)cc1	30	10	3
NC(=O)c1[nH]c2ccc(Cl)cc2c1Sc1ccc(F)cc1	13	1.4	9
NC(=O)c1[nH]c2ccc(Cl)cc2c1S(=O)(=O)c1ccc(F)cc1	17	0.014	1214
NC(=O)c1cc2cc(Cl)ccc2n1S(=O)(=O)c1ccccc1	> 200	66	>3
CC(C)(C)c1ccc(Sc2c(C(N)=O)[nH]c3ccc(Cl)cc23)cc1	45	8	6
CC(=O)c1ccc2[nH]c(C(N)=O)c(S(=O)(=O)c3cc(C)cc(C)c3)c2c1	> 200	0.015	> 13300
CCOC(=O)c1cc2cc(Cl)ccc2n1S(=O)(=O)c1cc(Cl)ccc1N	39	8.3	4.7
NNC(=O)c1[nH]c2ccc(Cl)cc2c1S(=O)(=O)c1ccc(Cl)cc1	> 200	0.2	>1000

SMILES	CC50 (MT4) [µM]	EC50 [1] [µM]	Selectivity index [2]
CC(C)c1ccc(S(=O)(=O)c2c(C(N)=O)[nH]c3ccc(Cl)cc23)cc1	> 200	0.08	>2500
NC(=O)c1cn(S(=O)(=O)c2ccccc2)c2ccccc12	32	> 32	–
NC(=O)c1[nH]c2ccc(Cl)cc2c1S(=O)(=O)c1cc(Cl)ccc1N	4.6	0.04	115
O=S(=O)(c1ccccc1)n1ccc2cc(Cl)ccc21	75	> 75	–
Cc1cc(C)cc(S(=O)(=O)c2c(C(=O)NN)[nH]c3ccc(Cl)cc23)c1	> 200	0.1	>2000
CC(C)c1ccc(Sc2c(C(N)=O)[nH]c3ccc(Cl)cc23)cc1	52	1.9	27
NC(=O)c1[nH]c2ccc(Cl)cc2c1Sc1cc(Cl)ccc1N	33	1.6	20
CCOC(=O)c1cn(S(=O)(=O)c2ccccc2)c2ccccc12	32	> 32	–
Cc1ccc(S(=O)(=O)c2c(C(=O)NN)[nH]c3ccc(Cl)cc23)cc1	> 200	0.05	>4000
CCOC(=O)c1[nH]c2ccccc2c1Sc1ccccc1	> 200	> 200	–
Cc1cc(C)cc(S(=O)(=O)c2c(C(N)=O)[nH]c3ccc(C(C)O)cc23)c1 (stereo unspecified)	> 200	0.025	>8000
NC(=O)c1[nH]c2ccc(Cl)cc2c1Sc1ccccc1	9	0.02	450
NC(=O)c1cn(S(=O)(=O)c2ccccc2)c2ccc(Cl)cc12	200	> 200	–
NC(=O)c1[nH]c2ccccc2c1S(=O)(=O)c1cc(Cl)ccc1N	3.5	0.3	11.7
NC(=O)c1[nH]c2ccccc2c1Sc1cc(Cl)ccc1N	20	9	2.2
CCOC(=O)c1cc2cc(Cl)ccc2n1S(=O)(=O)c1ccccc1	> 200	> 200	–
NNC(=O)c1[nH]c2ccc(Cl)cc2c1S(=O)(=O)c1cc(Cl)ccc1N	19	0.3	63
NNC(=O)c1[nH]c2ccc(Cl)cc2c1Sc1ccc(F)cc1	66	5	13
CCOC(=O)c1[nH]c2ccccc2c1S(=O)(=O)c1ccccc1	157	3.7	42
NC(=O)c1[nH]c2ccc(Cl)cc2c1S(=O)(=O)c1ccc(Cl)cc1	> 200	0.011	>18182

SMILES	CC50 (MT4) [µM]	EC50 [1] [µM]	Selectivity index [2]
CCOC(=O)c1[nH]c2ccccc2c1Sc1cc(Cl)ccc1N	> 200	> 200	–
O=S(=O)(c1ccccc1)n1ccc2ccccc21	150	> 150	–
CC(C)(C)c1ccc(S(=O)(=O)c2c(C(N)=O)[nH]c3ccc(Cl)cc23)cc1	26	0.13	200
NNC(=O)c1[nH]c2ccc(Cl)cc2c1S(=O)(=O)c1ccc(F)cc1	44	0.3	147
CCOC(=O)c1cc2ccccc2n1S(=O)(=O)c1ccccc1[N+](=O)[O-]	> 200	> 200	–
Cc1ccccc1Sc1c(C(N)=O)[nH]c2ccc(Cl)cc12	26	0.3	87
CCOC(=O)c1[nH]c2ccc(Cl)cc2c1Sc1cc(Cl)ccc1N	> 200	2.5	>80
CCOC(=O)c1cc2ccccc2n1S(=O)(=O)c1cc(Cl)ccc1N	50	1.8	28
CCOC(=O)c1cc2cc(Cl)ccc2n1S(=O)(=O)c1ccc(Cl)cc1	> 200	> 200	–
Cc1ccc(Sc2c(C(=O)NN)[nH]c3ccc(Cl)cc23)cc1	129	1.5	86
CC(C)OC(=O)c1cn(S(=O)(=O)c2ccccc2)c2ccc(Cl)cc12	> 200	> 200	–
CCOC(=O)c1cc2cc(Cl)ccc2n1S(=O)(=O)c1cc(Cl)ccc1[N+](=O)[O-]	31	> 31	–
Cc1ccc(Sc2c(C(N)=O)[nH]c3ccc(Cl)cc23)cc1	0.45	> 0.45	–
CC(C)OC(=O)c1cn(S(=O)(=O)c2ccccc2)c2ccccc12	54	> 54	–
NC(=O)c1[nH]c2ccccc2c1S(=O)(=O)c1ccccc1	> 200	0.18	> 1110
CCOC(=O)c1cc2ccccc2n1S(=O)(=O)c1cc(Cl)ccc1[N+](=O)[O-]	> 100	> 100	–
NNC(=O)c1[nH]c2ccc(Cl)cc2c1Sc1cc(Cl)ccc1N	13	> 13	–
NNC(=O)c1[nH]c2ccc(Cl)cc2c1S(=O)(=O)c1ccccc1	> 200	0.01	>20000
NNC(=O)c1cc2ccccc2n1S(=O)(=O)c1ccccc1	> 200	> 200	–
